Reference: ChEMBL document CHEMBL3611976, “Synthesis of new 4-phenylpyrimidine-2(1H)-thiones and their potency to inhibit COX-1 and COX-2” (Eur J Med Chem, 2015)
Each block holds one compound with its values, some of them ahead of it. The source made the active and inactive calls. No cut-off for these calls is given here.

Experiments:
[1] = biological target: T1, Prostaglandin G/H synthase 2 (Ovis aries, UniProt P79208); test: Inhibition of sheep placental cotyledons COX-2 using arachidonic acid as substrate preincubated for 5 mins followed by substrate addition after 20 mins by competitive PGE2 EIA method
T1 sequence (P79208 whole entry): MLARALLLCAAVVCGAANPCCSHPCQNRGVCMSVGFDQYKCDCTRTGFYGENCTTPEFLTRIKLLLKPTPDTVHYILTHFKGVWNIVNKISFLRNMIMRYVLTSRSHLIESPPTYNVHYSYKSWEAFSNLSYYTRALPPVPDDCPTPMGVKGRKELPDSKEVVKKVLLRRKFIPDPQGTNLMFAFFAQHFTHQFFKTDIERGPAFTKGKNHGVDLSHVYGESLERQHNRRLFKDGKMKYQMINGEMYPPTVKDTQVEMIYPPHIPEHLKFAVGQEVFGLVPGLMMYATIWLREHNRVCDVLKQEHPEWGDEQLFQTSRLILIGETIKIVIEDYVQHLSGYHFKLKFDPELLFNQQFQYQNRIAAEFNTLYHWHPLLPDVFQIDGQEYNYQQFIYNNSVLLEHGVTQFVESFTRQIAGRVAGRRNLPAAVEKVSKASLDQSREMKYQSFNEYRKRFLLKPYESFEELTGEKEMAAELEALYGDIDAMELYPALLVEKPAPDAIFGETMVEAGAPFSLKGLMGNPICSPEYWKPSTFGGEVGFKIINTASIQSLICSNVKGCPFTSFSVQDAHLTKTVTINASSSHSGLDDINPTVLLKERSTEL
In short: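 Purified sheep placental PGHS-2 at 0.2 units/well in 0.1 M Tris/HCl with 18 mM epinephrine hydrogen tartrate, hematin and Na EDTA. Samples were preincubated for 5 min at room temperature, then arachidonic acid in ethanol was added to start the reaction. After 20 min at 37 °C the reaction was stopped with 10% formic acid. PGE2 was measured by competitive EIA absorbance, and inhibition was calculated relative to a blank.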

[2] = biological target: Prostaglandin G/H synthase 1 (Ovis aries) (UniProt P05979); test: Inhibition of ram seminal vesicles COX-1 using arachidonic acid as substrate at 50 ug/ml preincubated for 5 mins followed by substrate addition after 20 mins by competitive PGE2 EIA method
Prostaglandin G/H synthase 1 (Ovis aries), sequence (P05979 whole entry, looked up): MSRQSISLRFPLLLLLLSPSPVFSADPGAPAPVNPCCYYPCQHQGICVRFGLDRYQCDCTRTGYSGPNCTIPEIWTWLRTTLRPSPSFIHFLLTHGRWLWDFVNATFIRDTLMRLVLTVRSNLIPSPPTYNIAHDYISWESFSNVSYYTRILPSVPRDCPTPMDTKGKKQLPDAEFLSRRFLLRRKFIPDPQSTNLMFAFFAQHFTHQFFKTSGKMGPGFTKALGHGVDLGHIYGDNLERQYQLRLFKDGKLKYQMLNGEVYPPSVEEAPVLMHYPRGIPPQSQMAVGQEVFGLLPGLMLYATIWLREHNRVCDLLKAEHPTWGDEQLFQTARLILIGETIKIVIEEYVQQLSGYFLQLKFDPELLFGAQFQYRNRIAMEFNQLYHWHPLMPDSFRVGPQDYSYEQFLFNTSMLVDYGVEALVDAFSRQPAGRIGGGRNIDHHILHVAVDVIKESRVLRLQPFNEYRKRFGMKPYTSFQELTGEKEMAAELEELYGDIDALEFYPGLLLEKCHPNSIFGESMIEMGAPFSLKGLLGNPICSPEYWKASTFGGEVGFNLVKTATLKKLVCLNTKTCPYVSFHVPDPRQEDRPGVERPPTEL

[3] = biological target: T2, Prostaglandin G/H synthase 2 (Homo sapiens) (UniProt P35354); test: Inhibition of COX2 in differentiated human THP1 cells assessed as […] LPS-induced COX2 gene expression at 50 ug/ml preincubated for 1 hr followed by LPS induction measured after 3 hrs by real-time PCR analysis; type: cell-based; conditions: THP-1
T2 sequence (whole entry): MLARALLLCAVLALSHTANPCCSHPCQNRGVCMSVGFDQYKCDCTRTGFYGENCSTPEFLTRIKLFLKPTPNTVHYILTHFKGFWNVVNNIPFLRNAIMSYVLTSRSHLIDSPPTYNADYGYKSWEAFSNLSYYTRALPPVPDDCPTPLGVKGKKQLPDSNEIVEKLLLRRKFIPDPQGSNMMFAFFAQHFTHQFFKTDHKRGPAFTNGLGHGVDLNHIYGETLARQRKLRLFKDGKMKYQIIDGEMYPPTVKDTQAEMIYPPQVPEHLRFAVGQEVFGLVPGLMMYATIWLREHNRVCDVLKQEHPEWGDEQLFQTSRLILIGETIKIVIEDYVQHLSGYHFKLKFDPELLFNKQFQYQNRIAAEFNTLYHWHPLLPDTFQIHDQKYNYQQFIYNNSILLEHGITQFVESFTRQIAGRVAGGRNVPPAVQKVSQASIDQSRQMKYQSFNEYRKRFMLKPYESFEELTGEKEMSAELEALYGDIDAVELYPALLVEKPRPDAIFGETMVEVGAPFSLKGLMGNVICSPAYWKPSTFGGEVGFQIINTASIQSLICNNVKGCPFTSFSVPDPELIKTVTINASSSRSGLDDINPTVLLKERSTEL
In short: (§1)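 THP-1 monocytes differentiated to macrophages with 12 nM PMA for 48 h. Cells were treated with compound ([…]) for 1 h, with 0.1% DMSO as calibrator. They were then stimulated with LPS O55:B5 at 7.5 ng/ml, except the DMSO well, for another 3 h. Cells were washed twice with cold PBS. Total RNA was extracted and reverse-transcribed. TaqMan qPCR was run in duplicate with GAPDH as reference.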

[4] = Downregulation of NF-kappaB1 gene expression in differentiated human THP1 cells stimulated with LPS at 50 ug/ml preincubated for 1 hr followed by LPS stimulation measured after 3 hrs by real-time PCR analysis; type: functional, cell-based; conditions: THP-1; in short: as §1

Compound: CC1=CC(c2ccccc2)NC(=S)N1 (stereo unspecified)
inhibition [2]: inactive
inhibition [3]: Active
Activity [4]: Active

Compound: CC1=CC(C(C)C)NC(=S)N1 (racemic)
inhibition [2]: inactive

Compound: COc1ccc(C2C=C(C)NC(=S)N2)cc1 (racemic)
inhibition [2]: 33.2%

Compound: CC1=CC(c2ccc(C(F)(F)F)cc2)NC(=S)N1 (racemic)
inhibition [2]: 0.92%

Compound: CC1=CC(c2ccc([N+](=O)[O-])cc2)NC(=S)N1 (racemic)
inhibition [2]: 29.8%

Now from value to compound, other results behind:

IC50 [1]: 50 µM
inhibition [2]: 53%
inhibition [3]: Active
Compound: CC1=CC(c2ccccc2[N+](=O)[O-])NC(=S)N1 (racemic)
Activity [4]: Active

inhibition [2]: 3.06%
Compound: CC1=CC(c2ccccc2Cl)NC(=S)N1 (racemic)

inhibition [2]: 10.3%
Compound: CC1=CC(c2ccc(Cl)cc2)NC(=S)N1 (racemic)

inhibition [2]: 15.4%
Compound: CC1=CC(c2ccc(Br)cc2)NC(=S)N1 (racemic)

inhibition [2]: inactive
Compound: CC1=CC(c2ccc(F)cc2)NC(=S)N1 (racemic)

inhibition [2]: inactive
Compound: CC1=CC(c2ccc(Cl)cc2Cl)NC(=S)N1 (racemic)
